In data set [1] the test system is Hsp90-dependent signaling pathway. As to the kind of experiment: Yeast reporter assay, Hsp90-dependent signaling. Conditions: Saccharomyces cerevisiae, read-out: IC50 Hsp90-dependent signaling pathway. It counts as cell-based. A general note: In a reporter assay the amount or activity of a reporter protein is the signal.
In data set [2] the test system is C. albicans clinical isolate CaCi-8. The experiment in a line: CaCi-8 growth inhibition in the presence of fluconazole. It counts as cell-based, Candida albicans. Conditions: at approximately 1 μM, with fluconazole. Put shortly:
(§1)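 Candida albicans clinical isolates were incubated with test compound and a fixed 8 μg/mL fluconazole at 37 °C for 48 h. Growth inhibition was read by Alamar blue fluorometry. Values are the average of at least three runs.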

The test system of data set [3] is calcineurin-dependent signaling pathway. The experiment in a line: Yeast reporter assay, calcineurin-dependent signaling. The format is cell-based. Particulars: Saccharomyces cerevisiae, read-out: IC50 calcineurin-dependent signaling pathway.
In data set [4] the test system is CaCi-2. As to the kind of experiment: CaCi-2 growth inhibition in the absence of fluconazole. The format is cell-based, Candida albicans.
Data set [5] can be described thus: Aqueous. The format is physicochemical. Particulars: aqueous / PBS solution, in words.
Data set [6] has as its system C. albicans clinical isolate CaCi-2. The experiment in a line: CaCi-2 growth inhibition in the presence of fluconazole. It counts as cell-based, Candida albicans. Put shortly:
as §1

Data set [7] has as its system murine 3T3 fibroblasts. As to the kind of experiment: Mammalian fibroblast toxicity counterscreen. It counts as cell-based.
Data set [8] concerns CaCi-8. As to the kind of experiment: Fluconazole MIC determination, CaCi-8. It counts as cell-based. Particulars: Candida albicans, read-out: MIC for CaCi-8.
The test system of data set [9] is CaCi-2. The experiment in a line: Fluconazole MIC determination, CaCi-2. It counts as cell-based. Conditions: Candida albicans, read-out: MIC for CaCi-2.

From publication PMC3287054 (Bioorganic & medicinal chemistry letters, 2011) come the findings set out here.

Converted amounts (≈) assume the structure as drawn.

By IC50 is commonly meant the point on the concentration scale where inhibition reaches its midpoint. As to `O=C(c1ccc(Cl)cc1)N1CCN(c2ccnc3cc(Cl)ccc23)CC1` [Compound 1], the IC50 in data set [1] and in [3] was more than 26 µM throughout. The “Growth inhibition of CaCi-8” value in data set [2] is given as 97–100%. Also, in data set [4], the “Effect on CaCi-2 in the absence of fluconazole” value was “no discernible effect”. Further, in data set [5], the Solubility result is “poor aqueous solubility”. The “Growth inhibition of CaCi-2” value in [6] (at approximately 1 μM, with fluconazole) was 97–100%. In [7], the “Concentration up to which murine 3T3 fibroblasts showed no response” value was more than 26 µM.
A word on the inhibition: it is the change of the read-out against control, counted positive when it falls. Turning to `COC1=C2C[C@@H](C)C[C@H](OC)[C@H](O)[C@@H](C)/C=C(\C)[C@H](OC(N)=O)[C@@H](OC)/C=C\C=C(/C)C(=O)NC(=CC1=O)C2=O` [Geldanamycin], the inhibition at 10 µM in data set [6] (Candida albicans, read-out: Growth inhibition (control)) was found to be 100%.
As a reminder, the MIC is the lowest concentration found to suppress growth. For the molecule `OC(Cn1cncn1)(Cn1cncn1)c1ccc(F)cc1F` [fluconazole], the MIC is 8 µg/mL (≈ 26.1 µM) in data set [8] and 2 µg/mL (≈ 6.53 µM) in data set [9]. Besides, the inhibition at 8 µg/mL in [6] (Candida albicans, read-out: Baseline growth inhibition in CaCi-2) lay within 60 to 80%.
